This is an account of results in ChEMBL document CHEMBL3243985, “Synthesis of two metabolites of (+)-propoxyphene” (J Med Chem, 1977).

Calls of active or inactive are those of the source. No cut-off for these calls is given here.

In general, ED50 refers to the dose that gives a 50% effect, or the effect in half of the subjects.

Series [1] concerns Mus musculus. As to the kind of experiment: Analgesic activity in sc dosed mouse assessed as inhibition of acetic acid-induced writhing. In kind it is functional. The method in brief: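 Test agents were given to mice by subcutaneous injection, and doses were expressed in mg/kg. The ED50 was derived from the dose-response data and reported with 95% confidence limits.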
The test system of series [2] is Mus musculus. Nature of the series: Analgesic activity in sc dosed mouse assessed as peak inhibition of acetic acid-induced writhing measured at 5 to 15 mins. In kind it is functional, organism-based.
The test system of series [3] is Mus musculus. Nature of the series: Analgesic activity in sc dosed mouse assessed as inhibition of acetic acid-induced writhing measured at 30 to 60 mins. Type of series: functional, organism-based. A general note: In writhing tests, fewer writhes than in controls are read as antinociception.
Series [4] is filed under the species Mus musculus. Nature of the series: Toxicity in mouse assessed as scratching at injection site at 1 mg/ml. In kind it is organism-based. To be noted: in vivo.
Series [5] concerns Mus musculus. Nature of the series: Analgesic activity in sc dosed mouse assessed as inhibition of acetic acid-induced writhing in presence of 10 mg/kg naloxone. Type of series: functional, organism-based. Further details: dose 10 mg/kg. The following applies: at 10 mg/kg.
For series [6], the system named is Mus musculus. As to the kind of experiment: Analgesic activity in mouse assessed as inhibition of acetic acid-induced writhing at 100 mg/kg, sc. Type of series: functional, organism-based. Set-up: dose 100 mg/kg.

As for `CCC(=O)O[C@](Cc1ccccc1)(c1ccccc1)[C@H](C)CN`, in the series on Mus musculus [1], the ED50 stood at 25 mg/kg. Also, the inhibition entry in the series on Mus musculus [2] and with Mus musculus [3] was “Active” in each case. For the same compound, in the series listed under Mus musculus [4], the Activity entry is given as “Toxic”. In addition, the inhibition result with Mus musculus [5] was “inactive”.

`CCC(=O)OC(Cc1ccccc1)(c1ccccc1)C(C)CN.Cl` (racemic): the ED50 in the series on Mus musculus [1] stood at 51 mg/kg. Further, the inhibition result in the series on Mus musculus [2] and in the series on Mus musculus [3] was “Active” throughout. In addition, the Activity result in the series filed under Mus musculus [4] was “Toxic”. For the same compound, the inhibition entry in the series with Mus musculus [5] is “inactive”.

As to `CCC1=NCC(C)C(Cc2ccccc2)(c2ccccc2)O1` (racemic), the inhibition entry in the series with Mus musculus [6] was “inactive”.

With `CCC(=O)O[C@](Cc1ccccc1)(c1ccccc1)[C@H](C)CN(C)C` [PROPOXYPHENE], the ED50 in the series with Mus musculus [1] amounted to 6.9 mg/kg.
